14-3-3 Bad PPI: disrupts binding of bovine 14-3-3 zeta to phospho-Bad peptide | inhibition, % at 21.7 µM | 0.71% of 220,000 active | TR-FRET 14-3-3zeta/Dy647-pBad peptide displacement, 1 h | P63103 | AID 781;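 active = inhibition above about 70%, limit read from the data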;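 note: 0% = full 14-3-3 plus peptide FRET controls and 100% = background without 14-3-3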
Target sequence (P63103 whole entry, looked up): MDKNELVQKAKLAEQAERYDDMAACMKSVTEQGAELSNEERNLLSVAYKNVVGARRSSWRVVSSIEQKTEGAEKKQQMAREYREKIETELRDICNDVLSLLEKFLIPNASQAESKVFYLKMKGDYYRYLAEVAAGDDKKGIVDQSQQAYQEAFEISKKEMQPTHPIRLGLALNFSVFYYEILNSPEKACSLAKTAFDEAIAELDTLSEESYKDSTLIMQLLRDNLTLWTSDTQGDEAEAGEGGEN
RBBP9 inh: human RBBP9 hydrolase inhibition. O75884. recombinant RBBP9, FP-Rh probe fluorescence polarization. inhibition, % at 7.94 µM. 0.2% of 220,000 active;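 active = inhibition above the campaign mean of all tested compounds plus 3 SD, cut at about 14% in these data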;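 note: plate controls were DMSO wells with RBBP9 for no effect and wells lacking RBBP9 protein for full effect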
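Test system – recombinant human RBBP9 · Input – RBBP9 2.5 µM in dispensing solution, pre-mixing · Medium – Tris buffer pH 8.0, NaCl, Pluronic · Schedule – preincubation 30 min plus labeling 45 min at 25 °C · Measured by – fluorescence polarization · Measure – % inhibition · Controls – DMSO and no-protein wells · Replicates – one well per compound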
PKD1 kinase inh: blocks activity of human protein kinase D1. Q15139. 0.056% of 200,000 active. PKD1 kinase fluorescence polarization assay. inhibition, % (test concentration not listed)
eIF4E-4G inh: inhibitors of eIF4E and eIF4G interaction in translation initiation; TR-FRET eIF4E-eIF4GI(517-606) binding, 2 h; P63073+Q04637; inhibition, % at 21.7 µM; AID 782; 0.37% of 220,000 active;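 active = inhibition above about 30%, limit read from the data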;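 note: 0% = full FRET control wells and 100% = background wells lacking eIF4GI fragment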
EBV gp42 block: inhibitors of Epstein-Barr virus glycoprotein 42 | 0.42% of 220,000 active | Fluorescence polarization binding assay, mP read-out | inhibition, % (tested at 21.74 µM) | Q1HVG2
Target sequence (Q1HVG2 whole entry, looked up): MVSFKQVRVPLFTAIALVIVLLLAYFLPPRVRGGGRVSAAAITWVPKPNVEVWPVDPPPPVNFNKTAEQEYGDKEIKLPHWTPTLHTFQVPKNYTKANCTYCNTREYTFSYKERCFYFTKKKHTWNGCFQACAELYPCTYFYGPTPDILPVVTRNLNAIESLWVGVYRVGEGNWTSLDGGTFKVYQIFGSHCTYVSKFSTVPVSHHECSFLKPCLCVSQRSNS
* hit, by the source's call; . = not tested or not shown; [ ] = another dose, or the depositor's remark. Hits are enriched below; roughly 1.6% of the tested compounds scored in any of these assays. Cut-off read from the data, not from the text of the source, unless noted: active = inhibition above about 50%; inactive = the rest.

SMILES | 14-3-3 Bad PPI | RBBP9 inh | PKD1 kinase inh | eIF4E-4G inh | EBV gp42 block
CCOC(=O)N1CCC(NC(=O)c2ccc(Cl)cc2)CC1 | 3 | -7 | . | -2 | -9
CC(C(=O)Nc1ccc2c(c1)OCCO2)N(C)Cc1c(F)cccc1Cl (stereo unspecified) | 97* | -3 | 0 | -3 | 0
CC1=CCC(C(=O)O)C(C(=O)Nc2ccc(-c3nc4ccc(C)cc4s3)cc2)C1 (stereo unspecified) | 17 | -3 | . | 80* | -10
COC(=O)c1ccc(Cn2cc(Cl)cn2)o1 | -16 | -6 | . | -1 | -5
COc1cccc(C2C3=C(N=c4s/c(=C\c5ccc(OCC(=O)O)cc5)c(=O)n42)c2ccccc2CC3)c1 (stereo unspecified) | 69 | -20 | . | 40* | -1
C=CCNC(C(=O)Nc1cccc(OC)c1)c1ccccc1 (stereo unspecified) | -8 | -3 | -10 | 5 | -21
O=C(COC(=O)c1cc[n+]([O-])cc1)Nc1ccc(F)c([N+](=O)[O-])c1 | 1 | -9 | -16 | 5 | -14
COc1ccccc1Nc1nc2cc(C)ccc2cc1C#N | -2 | 0 | -5 | -1 | -12
Cc1ccc(OCCC(=O)OCC(=O)Nc2cc(S(=O)(=O)N(C)C)ccc2C)cc1 | -2 | -4 | -2 | -3 | -5
O=Cc1cn(CC(O)CN2CCCCC2)c2ccccc12 (stereo unspecified) | -14 | -2 | 2 | 2 | -4
CCOC(=O)C1CCN(C(=O)Nc2ccc3nc(-c4ccco4)c(-c4ccco4)nc3c2)CC1 | 32 | 1 | 3 | 44*[fluorescence artefact?] | 50
Cc1cc(C(=O)COC(=O)c2cc(O)c3ccccc3c2O)c(C)n1CC1CCCO1 (stereo unspecified) | 73* | 9 | -5 | 11 | 29
O=C(Nc1nc(-c2ccccc2)cs1)c1cccc([N+](=O)[O-])c1 | -5 | -7 | -5 | 3 | 10
Cc1csc(C(=O)NN)c1N(C)C | -2 | -2 | . | 0 | 0
O=C(Nc1ccc2nc(-c3ccco3)c(-c3ccco3)nc2c1)N1CCCCCC1 | 35 | 0 | 3 | 28 | 78*
O=C(COc1ccc(Br)cc1Cl)c1ccc[nH]1 | 1 | -13 | -14 | 4 | -12
CCOC(=O)/C(=N\Nc1ccc(Br)cc1)N1CC(C)OC(C)C1 (stereo unspecified) | -1 | 0 | . | -11 | -12
COC(=O)c1nn(-c2ccc(OC)cc2)c(=O)cc1O | 8 | 4 | -5 | -2 | -2
CC(C)N=C(NS(=O)(=O)c1ccccc1)C(Cl)(Cl)Cl | -1 | -3 | 0 | -4 | -4
CCN1CCN(c2oc(/C=C/c3ccccc3)nc2C#N)CC1 | 15 | -6 | . | 2 | -19
CCOc1ccccc1CN(CCc1ccc2c(c1)OCO2)Cc1ccccn1 | 72* | -4 | -5 | -4 | -17
CC(C)COc1ccc(C(=O)NC(CC(C)C)C(=O)O)cc1 (stereo unspecified) | 4 | -13 | -7 | 2 | 144*
CC(=O)Nc1ccc(N=Cc2c(O)c(C(=O)Nc3ccccc3)cc3ccccc23)cc1 | 49 | 3 | 30 | 30* | 136*
CCOc1cc(Br)c(Br)c(C=Nc2ccc(NC(C)=O)cc2)c1O | 44 | -1 | 14 | 4 | 131*
O=C(CCNC(=O)Cn1ccc2ccccc2c1=O)NCc1ccccn1 | -8 | -1 | 6 | 1 | -13
SMILES | 14-3-3 Bad PPI | RBBP9 inh | PKD1 kinase inh | eIF4E-4G inh | EBV gp42 block
Cc1nn(-c2ccccc2)c(Cl)c1/C=C1\N=C(c2ccccc2)OC1=O | . | 0 | 0 | . | .
O=C(CC1c2ccccc2Oc2ccccc21)Nc1ccccc1C(F)(F)F | 14 | -11 | -6 | -1 | -7
Cc1ccc2cc(CCNC(=O)c3cccc([N+](=O)[O-])c3)c(=O)[nH]c2c1C | 2 | -7 | -3 | 21 | -5
O=C(CSCCO)Nc1ccc([N+](=O)[O-])cc1 | 0 | -1 | -6 | 1 | 2
O=CN/C=C/c1cc(O)ccc1O | 0 | 39* | . | 0 | -17
COc1ccc(CC(=O)Nc2ccc(-c3nnc(-c4ccccc4)o3)cc2)cc1OC | 55 | 4 | -7 | 33* | -61
COCCOC(=O)c1c(N)n(CCCN2CCOCC2)c2nc3ccccc3nc12 | -10 | -4 | . | 92* | -6
O=c1c(C=NCCCO)c(-c2ccccc2)[nH]n1-c1nc2ccccc2s1 | 71* | -11 | 0 | 0 | 4
COC(=O)c1cc2c(N)c(C(=O)c3ccccc3)sc2nc1C(OC)OC | 0 | -12 | . | -5 | -19
COc1ccc(-c2nc(-c3cccc([N+](=O)[O-])c3O)cc(=O)o2)cc1OC | 6 | -4 | -10 | 7 | 19
CCOc1ccccc1NC(=O)N1CCC(NC(=O)c2cccc(C)c2)CC1 | 80*[fluorescence artefact?] | 5 | 21 | 56* | -15
CCN1/C(=C\C=C(C(C)=O)C(C)=O)Sc2ccccc21 | -6 | -11 | -3 | -3 | -289
NS(=O)(=O)c1ccc(CNC(=O)c2scc3c2CCCC3)cc1 | -11 | -6 | 5 | 5 | 14
COc1cc(NC(=O)c2ccccc2)c(OC)cc1NC(=O)Cc1cccs1 | 1 | -3 | 3 | 39* | -1
COc1ccc(C(NC(=O)C(C)C)c2c(O)ccc3ccccc23)cc1OC (stereo unspecified) | 11 | -16 | -2 | -3 | -7
CCCN1C(=O)/C(=C/c2c(NCCCOCC)nc3c(C)cccn3c2=O)SC1=S | 8 | -9 | -1 | 1 | -27
COc1ccc(C2CC(=O)c3cnc(Nc4cc(C)cc(C)c4)nc3C2)cc1 (stereo unspecified) | 76* | -1 | -1 | -6 | -12
CC1CC(C)CN(c2cc(=O)n(Cc3ccc(F)cc3)c(=O)[nH]2)C1 (stereo unspecified) | -7 | -11 | 18 | -3 | -11
COc1ccc2c(c1O)C(=O)c1ccccc1C2=O | 24 | -9 | 7 | 4 | -13
COc1cccc(CNC(=O)C2CCN(S(=O)(=O)c3ccccc3)CC2)c1 | -3 | -4 | 2 | -6 | -10
COc1ccccc1N1CCN(CC(=O)NCC2CCCO2)CC1 (stereo unspecified) | 75* | 2 | 6 | 8 | 4
O=C(NN1CCOCC1)c1cc(S(=O)(=O)Nc2cccc(C(F)(F)F)c2)ccc1Cl | 0 | -10 | -3 | 1 | 6
O=C(Nc1cccc([N+](=O)[O-])c1)c1cccc(C(=O)Nc2cccc([N+](=O)[O-])c2)c1 | 61 | -5 | . | 35* | -9
N#CCCN(C(=O)COc1ccc(C#N)cc1)c1ccc(F)cc1 | 1 | -15 | 1 | 5 | -2
C[n+]1cccc(C2C(C#N)=C(N)Oc3c2ccc2ccccc32)c1 (stereo unspecified) | 7 | 8 | . | 3 | 15
CN1CCN(C2=C(Cl)C(=O)N(C3CCCCC3)C2=O)CC1 | 6 | -11 | -6 | -1 | -7
COC(=O)c1[nH]c2ccc(Br)cc2c1NC(=O)CN1CCCCC1CCO (stereo unspecified) | 91* | -9 | -5 | -20 | -17
CC(C)CNC(=S)Nc1ccc(Oc2ccccc2)cc1 | 2 | -4 | 6 | 0 | -1
CCc1ccc(S(=O)(=O)NCCc2cn3cccc(C)c3n2)s1 | -7 | -8 | -3 | 1 | 0

Screens (PubChem)
